# Assay results published in PubChem BioAssay AID651740 (Broad Institute, 2012).
# In all, about 5,600 compounds went through this assay and about 1,200 (21%) were called active. Inconclusive results (about 3%) are left out. A selection follows. Unmarked numbers belong to inactive results.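 The calls were made as follows: active = mean inhibition above about 95%, with at least 55% of replicates also reaching it (limit read from the data); inconclusive = meets just one of the two conditions; inactive = meets neither condition.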
# Assay: inhibitors of intracellular T. cruzi replication, confirmation, NIH3T3 host cells, beta-gal parasites, cherry-pick, set 2 (AID 651740);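 also: plate controls were neutral control median for no effect and positive control median for full effect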
# Conditions: T. cruzi beta-gal in NIH3T3, GalScreen luminescence, 90 h; at 2.09 µM; hits give high values
# Outline: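 assay system = mouse NIH/3T3 fibroblasts infected with beta-galactosidase T. cruzi Tulahuen C4 | quantity = 5,000 fibroblasts/well | buffer or medium = 2% FBS DMEM with PSG | reagent = 5000 trypomastigotes per well | compound dosing = one concentration, 100 nL compound in DMSO | timing = ≥90 h infection with compound, 60 min read delay | signal = luminescence, GalScreen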
row,Structure (SMILES),inhibition
1,C[C@H]1CCCCO[C@H](CN(C)S(=O)(=O)c2ccc(Cl)cc2)[C@@H](C)CN([C@@H](C)CO)C(=O)c2cc(NC(=O)Nc3ccc4c(c3)OCO4)ccc2O1,105% (active)
2,C[C@@H]1CCCCO[C@@H](CN(C)S(=O)(=O)c2ccc(Cl)cc2)[C@H](C)CN([C@@H](C)CO)C(=O)c2cc(NC(=O)Cc3ccccc3)ccc2O1,80.6%
3,C[C@@H]1CN([C@H](C)CO)C(=O)c2cccc(NC(=O)c3ccc(-c4nccs4)cc3)c2O[C@@H]1CN(C)C(=O)Nc1ccc(C(F)(F)F)cc1,53%
4,CC(C)CC#Cc1ccc2c(c1)O[C@H](CN(C)S(=O)(=O)c1cccc(F)c1)[C@@H](C)CN([C@@H](C)CO)S2(=O)=O,110% (active)
5,C[C@@H]1CN([C@H](C)CO)C(=O)Cc2cc(NC(=O)Cc3ccccc3)ccc2O[C@H]1CN(C)Cc1ccc(Oc2ccccc2)cc1,20.7%
6,C[C@H]1CCCCO[C@@H](CN(C)S(=O)(=O)c2cccs2)[C@@H](C)CN([C@@H](C)CO)C(=O)c2cc(NS(=O)(=O)c3ccc(Cl)cc3)ccc2O1,71%
7,C[C@@H]1CCCCO[C@H](CN(C)S(=O)(=O)c2ccc(Cl)cc2)[C@H](C)CN([C@@H](C)CO)C(=O)c2cc(NS(=O)(=O)c3cccs3)ccc2O1,79.2%
8,Cc1cc(C(=O)Nc2cccc3c2O[C@@H](CN(C)Cc2ccc(C(=O)Nc4ccccc4N)cc2)[C@H](C)CN([C@@H](C)CO)C3=O)n(C)n1,63.4%
9,N#Cc1ccc(-c2ccc3c(c2)[C@@H]2[C@@H](CCN2C(=O)Cc2ccncc2)[C@@H](CO)N3)cc1,54.9%
10,C[C@@H]1CCCCO[C@@H](CN(C)CC2CC2)[C@H](C)CN([C@H](C)CO)C(=O)c2cc(NC(=O)C3CCCCC3)ccc2O1,89.3%
11,Cc1cccc(-c2ccc([C@@H]3[C@H](CO)N4CCCCN(C(=O)c5ccc6c(c5)OCO6)C[C@@H]34)cc2)c1,66.9%
12,CN1C(=O)c2cc(NC(=O)c3cnccn3)ccc2OC[C@@H]2O[C@@H](CC(=O)N[C@H]3CCN(Cc4ccccc4)C3)CC[C@H]21,32.2%
13,COc1cccc(S(=O)(=O)N2C[C@@H](O)COC[C@@H]3O[C@H](CC(=O)Nc4ccccc4)CC[C@H]32)c1,1.83%
14,COCC(=O)N(C)C[C@@H]1Oc2ncc(C#Cc3ccccc3OC)cc2C(=O)N([C@@H](C)CO)C[C@H]1C,99.4% (active)
15,O=S(=O)(c1ccccc1)N1CC[C@@H]2[C@@H](CO)Nc3ccc(C#Cc4cccc(F)c4)cc3[C@@H]21,101% (active)
16,C[C@@H]1CN([C@@H](C)CO)C(=O)CCCn2cc(nn2)CO[C@@H]1CN(C)S(=O)(=O)c1ccccc1F,34.3%
17,CC(=O)N1CC[C@@H]2[C@H](CO)Nc3ccc(C#Cc4ccccc4F)cc3[C@@H]21,14.9%
18,CNC[C@H]1OCCCC[C@H](C)Oc2ccc(NC(=O)Nc3c(C)noc3C)cc2C(=O)N([C@H](C)CO)C[C@H]1C,2.68%
19,CC(C)C#Cc1ccc2c(c1)O[C@H](CN(C)Cc1ccccc1)[C@H](C)CN([C@@H](C)CO)S2(=O)=O,105% (active)
20,COCC(=O)N1CC[C@@H]2[C@@H](CO)Nc3ccc(-c4cccc(C#N)c4)cc3[C@@H]21,30.7%

row,Structure (SMILES),inhibition
1,C[C@@H]1CN([C@H](C)CO)C(=O)c2cc(NS(=O)(=O)c3cccs3)ccc2O[C@@H](C)CCCCO[C@H]1CN(C)Cc1ccc(C(F)(F)F)cc1,112% (active)
2,Cc1ccc(-c2cnc3c(c2)C(=O)N([C@@H](C)CO)C[C@@H](C)[C@H](CN(C)Cc2ccccc2F)O3)cc1,72.1%
3,O=C(c1cccnc1)N1CCCCN2[C@@H](CO)[C@H](c3ccc(C#Cc4ccccc4)cc3)[C@@H]2C1,41.7%
4,Cc1ccc(S(=O)(=O)Nc2ccc3c(c2)C(=O)N([C@H](C)CO)C[C@H](C)[C@H](CN(C)C(=O)Nc2ccc(F)cc2)OCCCC[C@H](C)O3)cc1,71.2%
5,C[C@@H]1CN([C@H](C)CO)C(=O)c2cc(NS(=O)(=O)c3cccs3)ccc2O[C@@H](C)CCCCO[C@@H]1CN(C)S(=O)(=O)c1ccc(Cl)cc1,63.6%
6,COc1ccc(-c2ccc([C@H]3[C@H]4CN(C(=O)c5ccc6c(c5)OCO6)CCCCN4[C@H]3CO)cc2)cc1,50.5%
7,OC[C@H]1[C@H](c2ccc(-c3cccc(F)c3)cc2)[C@@H]2CN(Cc3cncnc3)CCCCN12,60.7%
8,C[C@H](CO)N1C[C@H](C)[C@@H](CN(C)Cc2ccc(C(=O)Nc3ccccc3N)cc2)Oc2c(NC(=O)c3ccc(-c4nccs4)cc3)cccc2C1=O,60.5%
9,C[C@@H]1CCCCO[C@H](CN(C)Cc2ccccc2)[C@H](C)CN([C@H](C)CO)C(=O)c2cc(NS(=O)(=O)c3ccc(Cl)cc3)ccc2O1,107% (active)
10,COc1cccc(S(=O)(=O)Nc2ccc3c(c2)[C@H]2C[C@H](CC(=O)NCc4ccc(Cl)cc4)O[C@H](CO)[C@H]2O3)c1,2.49%
11,C[C@@H]1CCCCO[C@H](CN(C)C(=O)CCC(F)(F)F)[C@H](C)CN([C@H](C)CO)C(=O)c2cc(NS(C)(=O)=O)ccc2O1,7.29%
12,C[C@H](CO)N1C[C@H](C)[C@H](CN(C)Cc2ccc(-c3ccccc3)cc2)Oc2ccc(NC(=O)Nc3ccc(F)cc3)cc2CC1=O,83.3%
13,CC(=O)N(C)C[C@@H]1[C@@H](c2ccc(-c3ccccc3F)cc2)[C@@H](CO)N1C(C)=O,26.5%
14,O=C(c1cccc(F)c1)N1CC[C@@H]2[C@@H](CO)Nc3ccc(C#Cc4cccc(F)c4)cc3[C@@H]21,106% (active)
15,C[C@H]1CN([C@@H](C)CO)C(=O)c2cccc(NS(=O)(=O)c3cn(C)cn3)c2O[C@@H]1CN(C)CC1CCCCC1,29.6%
16,Cc1ccccc1S(=O)(=O)N1CC[C@H]2[C@H](CO)Nc3ccc(-c4cccc(F)c4)cc3[C@H]21,93.1%
17,O=S(=O)(c1ccccc1)N1CC[C@@H]2[C@@H](CO)Nc3ccc(-c4ccccc4F)cc3[C@@H]21,98.3% (active)
18,COc1ccc(NC(=O)N(C)C[C@@H]2OCCCC[C@@H](C)Oc3ccc(NS(=O)(=O)c4ccc(Cl)cc4)cc3C(=O)N([C@H](C)CO)C[C@H]2C)cc1,44.3%
19,CS(=O)(=O)N1[C@@H](C#N)[C@H](c2ccc(C#CC3CCCCC3)cc2)[C@@H]1CO,35.7%
20,C[C@H](CO)N1C[C@H](C)[C@H](CN(C)Cc2cccnc2)Oc2cc(C#CC3CCCC3)ccc2S1(=O)=O,82.9%
